The IC50 is the concentration that gives 50% inhibition.

Among the data in ChEMBL document CHEMBL4316640, “Taichunins A-D, Norditerpenes from Aspergillus taichungensis (IBT 19404)” (J Nat Prod, 2019) are inhibition, Activity and IC50 values, retold here.

Test [1] addresses T1, Ubiquitin-like modifier-activating enzyme 1 (Homo sapiens) (UniProt P22314).
T1 sequence (whole entry): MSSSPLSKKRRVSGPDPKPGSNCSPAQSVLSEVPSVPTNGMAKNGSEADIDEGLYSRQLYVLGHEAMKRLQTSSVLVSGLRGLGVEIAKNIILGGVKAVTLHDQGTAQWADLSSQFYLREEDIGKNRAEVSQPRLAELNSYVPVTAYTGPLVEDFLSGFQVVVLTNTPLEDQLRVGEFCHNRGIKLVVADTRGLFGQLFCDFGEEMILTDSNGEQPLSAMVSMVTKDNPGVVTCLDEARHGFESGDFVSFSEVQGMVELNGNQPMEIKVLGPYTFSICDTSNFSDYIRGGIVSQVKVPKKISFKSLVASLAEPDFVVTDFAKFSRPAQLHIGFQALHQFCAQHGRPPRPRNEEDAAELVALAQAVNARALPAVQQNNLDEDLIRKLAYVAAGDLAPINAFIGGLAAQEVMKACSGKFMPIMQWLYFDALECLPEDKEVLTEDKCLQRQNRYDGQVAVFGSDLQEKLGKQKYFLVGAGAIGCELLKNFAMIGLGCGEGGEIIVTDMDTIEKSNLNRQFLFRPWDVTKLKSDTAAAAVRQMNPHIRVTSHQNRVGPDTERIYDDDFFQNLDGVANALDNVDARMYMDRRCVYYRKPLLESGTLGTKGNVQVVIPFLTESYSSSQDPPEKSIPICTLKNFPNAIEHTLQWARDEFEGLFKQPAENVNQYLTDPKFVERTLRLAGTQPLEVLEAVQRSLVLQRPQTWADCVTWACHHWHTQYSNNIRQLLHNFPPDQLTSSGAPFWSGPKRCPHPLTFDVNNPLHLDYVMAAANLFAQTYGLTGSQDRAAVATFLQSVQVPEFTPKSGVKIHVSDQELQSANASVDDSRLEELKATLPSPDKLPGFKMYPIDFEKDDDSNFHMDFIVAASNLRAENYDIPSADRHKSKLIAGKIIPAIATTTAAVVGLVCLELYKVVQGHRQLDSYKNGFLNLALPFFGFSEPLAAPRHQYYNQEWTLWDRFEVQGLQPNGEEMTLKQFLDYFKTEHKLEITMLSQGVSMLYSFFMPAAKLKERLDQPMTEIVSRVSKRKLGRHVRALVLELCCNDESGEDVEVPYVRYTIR
Put plainly: Inhibition of Ubiquitin/Ubiquitin-activating enzyme E1 (unknown origin).

The subject of test [2] is HeLa. Put plainly: Cytotoxicity in human HeLa cells at 50 uM incubated for 3 days by MTT assay. Type of test: functional, cell-based. In outline: (§1)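 HeLa cells; daunorubicin run alongside as the positive control.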
A further test deals with Macrophage. Put plainly: Inhibition of cholesterol ester accumulation in macrophages (unknown origin). The class given is functional, cell-based.
In another test the test system is Proteasome. Put plainly: Inhibition of proteasome (unknown origin). The class given is subcellular. Particulars: Homo sapiens.
In test [3] the target is Tumour suppressor p53/oncoprotein Mdm2 (Homo sapiens) (UniProt P04637+Q00987). Put plainly: Inhibition of p53/Mdm2 interaction (unknown origin). Type of test: protein assay.
Sequence of Tumour suppressor p53/oncoprotein Mdm2 (Homo sapiens) (P04637 whole entry, looked up): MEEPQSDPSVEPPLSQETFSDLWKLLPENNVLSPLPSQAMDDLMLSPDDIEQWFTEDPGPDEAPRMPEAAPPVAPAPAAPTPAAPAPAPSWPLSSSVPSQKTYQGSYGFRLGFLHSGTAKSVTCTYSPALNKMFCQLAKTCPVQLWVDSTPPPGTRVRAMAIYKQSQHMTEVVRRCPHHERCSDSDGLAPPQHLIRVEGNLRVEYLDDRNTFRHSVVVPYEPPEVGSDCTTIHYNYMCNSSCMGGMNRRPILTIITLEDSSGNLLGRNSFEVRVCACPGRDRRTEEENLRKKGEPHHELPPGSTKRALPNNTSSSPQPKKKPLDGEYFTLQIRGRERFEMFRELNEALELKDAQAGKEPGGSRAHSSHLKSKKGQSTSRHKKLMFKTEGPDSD
Sequence of Tumour suppressor p53/oncoprotein Mdm2 (Homo sapiens) (Q00987 whole entry, looked up): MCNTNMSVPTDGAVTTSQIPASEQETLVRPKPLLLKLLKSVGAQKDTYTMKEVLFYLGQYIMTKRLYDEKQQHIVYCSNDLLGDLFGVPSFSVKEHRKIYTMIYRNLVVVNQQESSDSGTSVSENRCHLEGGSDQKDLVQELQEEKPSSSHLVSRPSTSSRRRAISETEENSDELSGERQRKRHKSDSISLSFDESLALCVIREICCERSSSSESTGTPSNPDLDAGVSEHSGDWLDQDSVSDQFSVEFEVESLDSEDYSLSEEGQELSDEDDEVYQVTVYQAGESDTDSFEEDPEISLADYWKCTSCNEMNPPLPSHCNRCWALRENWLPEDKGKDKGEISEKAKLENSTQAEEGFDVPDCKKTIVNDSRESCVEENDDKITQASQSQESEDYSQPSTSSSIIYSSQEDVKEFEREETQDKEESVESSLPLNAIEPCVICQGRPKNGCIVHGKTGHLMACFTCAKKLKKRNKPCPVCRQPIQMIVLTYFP
The subject of another test is Osteoclast. Put plainly: Inhibition of RANKL-induced formation of multinuclear osteoclasts (unknown origin). Type of test: functional, cell-based.
Test [4] addresses Ubiquitin-conjugating enzyme E2 N/Ubiquitin-conjugating enzyme E2 variant 1 (Homo sapiens) (UniProt Q13404+P61088). Put plainly: Inhibition of Ubc13/Uev1A interaction (unknown origin). Type of test: protein assay.
Test [5] concerns the target Ubiquitin carboxyl-terminal hydrolase 7 (Homo sapiens) (UniProt Q93009). Put plainly: Inhibition of USP7 (unknown origin).
In test [6] the test system is HeLa. Put plainly: Cytotoxicity in human HeLa cells incubated for 3 days by MTT assay. Type of test: functional, cell-based. Particulars: 72 h. In outline: as §1

Calls of active or inactive are those of the source. No cut-off for these calls is given here.

Sequence of Ubiquitin carboxyl-terminal hydrolase 7 (Homo sapiens) (Q93009 whole entry, looked up): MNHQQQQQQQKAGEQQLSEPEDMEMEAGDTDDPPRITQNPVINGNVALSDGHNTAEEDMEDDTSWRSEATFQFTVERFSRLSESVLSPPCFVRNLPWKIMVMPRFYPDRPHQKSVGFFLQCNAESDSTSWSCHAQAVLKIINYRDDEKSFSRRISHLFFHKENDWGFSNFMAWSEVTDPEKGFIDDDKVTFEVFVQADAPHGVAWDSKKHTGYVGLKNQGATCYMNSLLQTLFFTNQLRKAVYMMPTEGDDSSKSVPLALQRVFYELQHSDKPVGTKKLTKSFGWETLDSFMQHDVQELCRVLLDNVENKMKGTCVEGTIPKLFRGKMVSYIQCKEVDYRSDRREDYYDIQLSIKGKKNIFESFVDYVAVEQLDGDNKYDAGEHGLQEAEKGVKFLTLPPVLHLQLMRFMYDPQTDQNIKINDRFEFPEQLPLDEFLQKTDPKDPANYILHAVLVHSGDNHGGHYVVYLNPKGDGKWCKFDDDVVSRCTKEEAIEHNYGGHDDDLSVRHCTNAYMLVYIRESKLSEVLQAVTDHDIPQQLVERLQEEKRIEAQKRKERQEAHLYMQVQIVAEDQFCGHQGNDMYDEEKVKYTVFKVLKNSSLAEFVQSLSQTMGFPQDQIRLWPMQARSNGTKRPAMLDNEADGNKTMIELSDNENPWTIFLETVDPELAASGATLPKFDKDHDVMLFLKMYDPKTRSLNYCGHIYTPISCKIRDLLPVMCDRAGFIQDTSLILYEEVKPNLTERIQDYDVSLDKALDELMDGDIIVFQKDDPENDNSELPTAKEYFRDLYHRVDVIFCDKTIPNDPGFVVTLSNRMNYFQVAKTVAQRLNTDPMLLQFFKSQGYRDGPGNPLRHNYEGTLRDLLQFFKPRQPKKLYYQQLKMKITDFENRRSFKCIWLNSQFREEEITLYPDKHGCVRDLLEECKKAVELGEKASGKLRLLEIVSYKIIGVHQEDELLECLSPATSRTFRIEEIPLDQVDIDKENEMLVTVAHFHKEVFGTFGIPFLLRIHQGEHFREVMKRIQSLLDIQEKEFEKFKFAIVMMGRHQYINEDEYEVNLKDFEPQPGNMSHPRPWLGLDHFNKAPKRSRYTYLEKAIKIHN

With `C=C[C@]1(C)CC2=C(O)C(=O)C3=C(CCCC3(C)C)C2=CC1=O`, the inhibition entry (in test [1]; in the test with Macrophage; in the test on Proteasome; in test [3]; with Osteoclast; in test [4]) was “inactive” throughout. In [5], the inhibition entry was “inactive”. The result in the test with HeLa [2] was inactive.

For `C=C[C@]1(C)C=C2[C@@H](O)[C@@]3(O)OC(=O)[C@@]4(CCCC(C)(C)[C@H]34)[C@@]2(O)CC1`, the inhibition result (in test [1]; in the test on Macrophage; in the test on Proteasome; in [3]; in the test on Osteoclast; in test [4]) was “inactive” each time. In addition, the inhibition result in test [5] is “inactive”. For the same molecule, the outcome with HeLa [2] was inactive.

As to `C=C[C@@]1(C)CCC2=C(C(=O)O[C@]23CCCC(C)(C)[C@@H]3C(=O)O[C@@H]2O[C@H](CO)[C@@H](O)[C@H](O)[C@H]2O)[C@@H]1O`, the inhibition entry (in test [1]; in the test with Macrophage; in the test on Proteasome; in [3]; in the test on Osteoclast; in test [4]) was “inactive” each time. Moreover, the inhibition result in test [5] was “inactive”. The result in the test with HeLa [2] was inactive.

As to `C=C[C@@]1(C)CCC2=C(C(=O)O[C@]23CCCC(C)(C)[C@@H]3C(=O)O)[C@@H]1O`, the inhibition result (in [1]; in the test on Macrophage; with Proteasome; in test [3]; with Osteoclast; in test [4]) was “inactive” each time. Moreover, the inhibition result in test [5] was “inactive”. For the same molecule, in the test with HeLa [2], the outcome was inactive.

With `C=C[C@]1(C)C=C2C(=O)O[C@@]34CCCC(C)(C)[C@@H]3C(=O)O[C@@]24CC1`, the inhibition entry (in [1]; in the test with Macrophage; in the test on Proteasome; in test [3]; in the test with Osteoclast; in test [4]) was “inactive” in each case. In [5], the inhibition entry was “inactive”. Further, in the test with HeLa [6], the IC50 was determined as 4.5 µM.
